Assay [1] concerns the target T1, 5-hydroxytryptamine receptor 1A (Homo sapiens, UniProt P08908).
T1 sequence (P08908 whole entry): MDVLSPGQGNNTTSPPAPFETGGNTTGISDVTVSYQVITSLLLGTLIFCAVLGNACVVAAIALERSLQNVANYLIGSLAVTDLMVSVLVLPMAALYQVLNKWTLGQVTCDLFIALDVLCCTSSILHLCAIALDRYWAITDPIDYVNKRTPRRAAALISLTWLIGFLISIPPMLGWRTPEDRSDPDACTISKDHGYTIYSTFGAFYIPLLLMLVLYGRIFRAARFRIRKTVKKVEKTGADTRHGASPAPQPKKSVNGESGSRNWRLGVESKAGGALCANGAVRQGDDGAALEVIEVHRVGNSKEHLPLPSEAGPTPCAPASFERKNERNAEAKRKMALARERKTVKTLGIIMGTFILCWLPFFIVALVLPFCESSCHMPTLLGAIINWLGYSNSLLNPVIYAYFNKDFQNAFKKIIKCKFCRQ

In assay [2] the target is T2, 5-hydroxytryptamine receptor 7 (Rattus norvegicus, UniProt P32305). In words: Binding affinity against Rat 5-hydroxytryptamine 7 receptor using [3H]5-HT.
The target in assay [3] is T3, D(2) dopamine receptor (Homo sapiens, UniProt P14416). In words: Binding affinity was measured on cloned Human D2A Receptor which is labeled by [3H]raclopride.
Assay [4] deals with T1, 5-hydroxytryptamine receptor 1A. In words: Binding affinity was measured on cloned human 5-hydroxytryptamine 1A receptor which is labeled by [3H]8-OH-DPAT. The gist of the method: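 Membranes from CHO cells expressing cloned human 5-HT1A receptor, in 50 mM Tris-HCl, 4 mM MgCl2, pH 7.4; about 40 pM receptor. Competition against 1 nM [3H]8-OH-DPAT, 60 min at 30 °C. Nonspecific binding defined with 10 μM WAY-100635. Filtration, liquid scintillation counting. Ki by nonlinear regression, mean ± SE of 2–3 experiments.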

Assay [5] deals with T2, 5-hydroxytryptamine receptor 7. As to the kind of experiment: Displacement of [3H]5-HT from over-expressed rat 5-hydroxytryptamine 7 receptor. The gist of the method:
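Cloned rat 5-HT7 receptor in CHO or Sf9 cell membranes, in 50 mM Tris-HCl, 4 mM MgCl2, 1 mM EDTA, pH 7.4; 30-40 pM receptor. Competition against 0.8 nM [3H]5-HT, 60 min at 30 °C. Nonspecific binding defined with 10 μM methiothepin. Filtration, scintillation counting. Ki by nonlinear regression, mean ± SE of 2–3 experiments.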
In general terms: Displacement assays read how much labelled ligand stays bound in the presence of the test substance.

Assay [6] deals with T3, D(2) dopamine receptor. In words: Displacement of [3H]raclopride from human Dopamine receptor D2A. The gist of the method:
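Cloned human D2A receptor expressed in mouse fibroblast Ltk- cell membranes. Competition against [3H]raclopride binding, following an earlier method. Ki by nonlinear regression, mean ± SE of 2–3 experiments.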

The target of assay [7] is T4, 5-hydroxytryptamine receptor 1A (Rattus norvegicus, UniProt P19327).
T4 sequence (P19327 whole entry): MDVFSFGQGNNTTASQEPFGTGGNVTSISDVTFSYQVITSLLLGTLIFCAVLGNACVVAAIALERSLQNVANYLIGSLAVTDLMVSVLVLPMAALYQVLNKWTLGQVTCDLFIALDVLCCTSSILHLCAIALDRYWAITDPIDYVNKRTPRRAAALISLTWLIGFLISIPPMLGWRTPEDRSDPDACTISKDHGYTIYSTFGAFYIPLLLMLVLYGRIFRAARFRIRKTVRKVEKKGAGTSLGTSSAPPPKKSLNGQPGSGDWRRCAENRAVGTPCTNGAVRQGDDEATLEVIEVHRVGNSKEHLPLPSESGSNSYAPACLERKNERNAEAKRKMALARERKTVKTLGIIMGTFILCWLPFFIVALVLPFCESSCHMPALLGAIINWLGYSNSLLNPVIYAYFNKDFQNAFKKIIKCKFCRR
As to the kind of experiment: Binding affinity was measured on cloned rat 5-hydroxytryptamine 1A receptor which is labeled by [3H]8-OH-DPAT.

Molecules are shown by their SMILES.

The text below walks through data of ChEMBL document CHEMBL1132996, “Derivatives of (R)-1,11-methyleneaporphine: synthesis, structure, and interactions with G-protein coupled receptors” (J Med Chem, 2000).

T2 sequence (P32305 whole entry): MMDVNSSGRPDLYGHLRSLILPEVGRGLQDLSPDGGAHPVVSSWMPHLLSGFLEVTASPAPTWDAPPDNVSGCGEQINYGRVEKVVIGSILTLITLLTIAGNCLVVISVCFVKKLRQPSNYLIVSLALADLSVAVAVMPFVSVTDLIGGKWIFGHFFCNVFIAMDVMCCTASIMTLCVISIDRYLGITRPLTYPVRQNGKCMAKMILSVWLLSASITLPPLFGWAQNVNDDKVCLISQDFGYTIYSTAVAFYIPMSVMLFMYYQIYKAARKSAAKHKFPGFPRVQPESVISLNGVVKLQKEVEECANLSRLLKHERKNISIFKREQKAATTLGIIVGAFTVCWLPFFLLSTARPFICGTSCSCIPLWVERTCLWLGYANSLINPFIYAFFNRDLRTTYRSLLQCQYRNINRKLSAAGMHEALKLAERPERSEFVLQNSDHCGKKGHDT
T3 sequence (P14416 whole entry): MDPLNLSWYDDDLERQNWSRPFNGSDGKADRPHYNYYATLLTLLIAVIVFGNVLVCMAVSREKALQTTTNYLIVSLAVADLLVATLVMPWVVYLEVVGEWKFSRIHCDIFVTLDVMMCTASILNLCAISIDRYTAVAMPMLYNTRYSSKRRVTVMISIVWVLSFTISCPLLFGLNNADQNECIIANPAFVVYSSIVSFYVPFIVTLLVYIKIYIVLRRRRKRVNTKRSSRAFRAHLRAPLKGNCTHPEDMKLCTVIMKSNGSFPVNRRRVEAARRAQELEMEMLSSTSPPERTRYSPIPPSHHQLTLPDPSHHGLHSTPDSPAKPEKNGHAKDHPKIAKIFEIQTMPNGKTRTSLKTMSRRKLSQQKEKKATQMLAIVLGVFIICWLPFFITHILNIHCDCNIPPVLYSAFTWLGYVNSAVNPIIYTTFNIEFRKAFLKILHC

With `CN1CCc2ccc3c4c2[C@H]1Cc1cccc(c1-4)C3`, the Ki in assay [1] was determined as 40.7 nM; in assay [2] it was 6.9 nM; in assay [3], 83.2 nM.

Regarding `CCO[C@]1(CC)c2cccc3c2-c2c1ccc1c2[C@@H](C3)N(C)CC1`, the results for the Ki in assay [4], in assay [5] and in assay [6] were 1.84 nM, 25.7 nM and 70.8 nM, respectively.

Turning to `CO[C@@]1(C)c2cccc3c2-c2c1ccc1c2[C@@H](C3)N(C)CC1`, the values for the Ki in assay [4], in assay [5] and in assay [6] were 16.9 nM, 1.1 nM and 71 nM, respectively.

In the case of `CCCN(CCC)[C@H]1CCc2c(F)ccc(O)c2C1`, the Ki in assay [1] is 87 nM; in assay [2], 3180 nM; in assay [3], 3760 nM.

For `CN1CCc2ccc3c4c2[C@H]1Cc1cccc(c1-4)[C@H]3N`, the Ki in assay [4] was found to be 142 nM; in assay [5] it was 13.4 nM; in assay [6] it was 261 nM.

Regarding `CN1CCc2ccc3c4c2[C@H]1Cc1cccc(c1-4)C3=O`, the Ki in assay [7] is 140 nM; in assay [5] it was 291 nM; in assay [6] it was 317 nM.

In the case of `CN1CCc2ccc3c4c2[C@H]1Cc1cccc(c1-4)[C@]3(C)O`, the inhibitory constant (Ki) is 61.5 nM in assay [7], 4.3 nM in assay [5] and 26 nM in assay [6].

For `CN1CCc2ccc3c4c2[C@H]1Cc1cccc(c1-4)[C@@]3(C)O`, the inhibition constant (Ki) in assay [7] is 315 nM; in assay [5], 27.7 nM; in assay [6] it was 182 nM.

With `CC(=O)N[C@H]1c2cccc3c2-c2c1ccc1c2[C@@H](C3)N(C)CC1`, the Ki in assay [4] was determined as 716 nM; in assay [5], 1320 nM; in assay [6], 7980 nM.

Regarding `C[C@H]1c2cccc3c2-c2c1ccc1c2[C@@H](C3)N(C)CC1`, the figures for the Ki in assay [1], in assay [2] and in assay [3] were 31.1 nM, 5.6 nM and 39.2 nM, respectively.

In the case of `CO[C@]1(C)c2cccc3c2-c2c1ccc1c2[C@@H](C3)N(C)CC1`, the Ki in assay [4] was determined as 17.3 nM; in assay [5] it was 1.1 nM; in assay [6], 7.1 nM.

With `CN1CCc2ccc3c4c2[C@H]1Cc1cccc(c1-4)[C@@H]3O`, the figures for the inhibition constant (Ki) in assay [7], in assay [5] and in assay [6] were 1210 nM, 103 nM and 215 nM, respectively.

Compound `NCCc1c[nH]c2ccc(C(N)=O)cc12` returned a Ki in assay [2] of 0.029 nM.

In assay [2], `CCCN(CCC)[C@@H]1CCc2cccc(O)c2C1` registered an inhibition constant Ki of 8.81 nM. Against the preceding compound, the Ki is about 300-fold higher.

As for `C[C@@H]1c2cccc3c2-c2c1ccc1c2[C@@H](C3)N(C)CC1`, the inhibitory constant (Ki) was 5.05 nM in assay [1], 3.36 nM in assay [2] and 19.4 nM in assay [3].

The compound `CN1CCc2cccc3c2[C@H]1Cc1ccc(O)c(O)c1-3` [APOMORPHINE] gave an inhibition constant (Ki) in assay [2] of 188 nM.

For the compound `Cc1cccc2c1-c1cccc3c1[C@@H](C2)N(C)CC3`, the Ki in assay [1] is 14.4 nM; in assay [2], 38.3 nM.

In the case of `CN1CCc2ccc3c4c2[C@H]1Cc1cccc(c1-4)[C@@H]3N`, the inhibition constant Ki in assay [4] is 355 nM; in assay [5], 18 nM.

Consider `CCO[C@@]1(CC)c2cccc3c2-c2c1ccc1c2[C@@H](C3)N(C)CC1`, for which the inhibition constant Ki in assay [4] is 19.1 nM; in assay [5] it was 3.05 nM; in assay [6] it was 24.5 nM.

Take `CC(=O)N[C@@H]1c2cccc3c2-c2c1ccc1c2[C@@H](C3)N(C)CC1`: the results for the Ki in assay [4], in assay [5] and in assay [6] were 204 nM, 538 nM and 3650 nM, respectively.

As to `CN1CCc2ccc3c4c2[C@H]1Cc1cccc(c1-4)[C@H]3O`, the inhibitory constant (Ki) came out at 31 nM in assay [7], 13.5 nM in assay [5] and 23.8 nM in assay [6].

For orientation: Ki means the dissociation constant of the complex between target and ligand, obtained from inhibition or displacement.
